Compound activity as filed in PubChem.
CDK5 p35 inh = inhibitors of human CDK5/p35 kinase, primary screen, biochemical, single concentration; Recombinant CDK5/p35, ADP-Glo luminescence, 60 min; inhibition, % at 10 µM; hit rate 0.01% among 330,000;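 active = highest replicate inhibition of at least 50% and at least 75% of replicates reaching 50%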
Target sequence (Q00535 whole entry, looked up): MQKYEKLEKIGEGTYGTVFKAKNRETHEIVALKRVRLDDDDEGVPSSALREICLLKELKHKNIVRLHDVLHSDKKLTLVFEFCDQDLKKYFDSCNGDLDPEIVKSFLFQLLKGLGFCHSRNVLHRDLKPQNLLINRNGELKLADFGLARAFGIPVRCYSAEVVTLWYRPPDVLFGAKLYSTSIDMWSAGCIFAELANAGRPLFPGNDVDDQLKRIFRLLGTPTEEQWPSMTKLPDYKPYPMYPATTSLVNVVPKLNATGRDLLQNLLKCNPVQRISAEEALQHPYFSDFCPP
Target sequence (Q15078 whole entry, looked up): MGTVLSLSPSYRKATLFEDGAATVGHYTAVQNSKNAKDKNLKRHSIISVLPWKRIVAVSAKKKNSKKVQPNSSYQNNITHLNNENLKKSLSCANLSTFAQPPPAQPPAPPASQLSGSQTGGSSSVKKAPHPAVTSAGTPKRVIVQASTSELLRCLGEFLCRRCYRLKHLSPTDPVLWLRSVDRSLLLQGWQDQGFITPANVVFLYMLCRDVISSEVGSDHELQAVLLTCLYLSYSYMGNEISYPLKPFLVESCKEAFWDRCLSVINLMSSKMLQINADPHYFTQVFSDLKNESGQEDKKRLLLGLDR
CAL PDZ FP-1 = CAL PDZ peptide-binding inhibitors, primary screen, biochemical, fluorescence polarization, Cer-tagged CAL PDZ, HTS | hit rate 0.02% among 330,000 | Golgi-associated PDZ and coiled-coil motif-containing protein (Homo sapiens), Q9HD26 | inhibition, % at 20 µM | purified CAL PDZ, TMR-peptide fluorescence polarization, 1 h;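 active = highest replicate inhibition of at least 40%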
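material = purified tagged CAL PDZ domain construct (CerCALP) | buffer or medium = sodium phosphate/NaCl buffer pH 7.4 with TCEP, IgG, Thesit | reagent = TMR-labelled reporter peptide T*-PRC34 bound in PDZ groove | incubation = 1 h room-temperature incubation prior to read | measured by = fluorescence polarization (mP) | evaluation = percent inhibition from loss of millipolarization | control set = unlabelled peptide and DMSO controls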
dFosB activator = activators of delta FosB homodimer, primary screen, biochemical, fluorescence polarization, TAMRA-CDK5 oligo, single point | activation, % at 25 µM | purified delta FosB; percent of positive-control signal above neutral wells | AID 493131, 2011 | hit rate 0.99% among 340,000;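 active = mean activation above about 17%, with every replicate also reaching it, limit read from the data, passing the limit was not always enough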
C2C12 statin = suppressors of statin myotoxicity in C2C12 myotubes, primary screen, cell-based, single point, plate reader. rescue of ATP level, % at 7.49 µM. hit rate 0.78% among 330,000. C2C12 myotubes + simvastatin, ATP luminescence, 48 h; scaled: DMSO 0, geranylgeraniol control 100;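 active = mean ATP rescue above about 67%, or every replicate alone reaching that limit, limit read from the data, passing the limit was not always enough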;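 also: myotubes were challenged with 10 µM simvastatin during compound exposure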
CAL PDZ FP-2 = untagged CAL PDZ binding inhibitors, primary screen, biochemical, fluorescence polarization, HTS; purified CAL PDZ, TMR-peptide fluorescence polarization, 1 h; inhibition, % at 24.9 µM; hit rate 0.92% among 300,000;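 active = mean inhibition of at least 30% with at least half of replicates also reaching 30%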
S100A4 inh HTS = inhibitors of S100A4-myosin IIA peptide binding, primary screen, biochemical, fluorescence polarization, TAMRA-MyoIIA peptide; Protein S100-A4 (Homo sapiens), P26447; inhibition, % at 10.7 µM; hit rate 0.14% among 360,000; AID 652163, 2013;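 active = mean inhibition of at least 70% across replicates, with every replicate also reaching that level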
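Material: S100A4 monomer protein / Buffer or medium: 50 mM HEPES pH 7.2, 10 mM CaCl2, 100 mM KCl / Times: 5 min incubation before reading / Benchmarks: neutral control DMSO, positive control TFP / Reagent: labelled myosin peptide probe, 5 nM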
Numbers stand for hits; - = inactive; ? = inconclusive; . = no result given. Rows were chosen to be rich in hits. Some 2% of all compounds tested hit in one or more screens of this group.

SMILES	CDK5 p35 inh	CAL PDZ FP-1	dFosB activator	C2C12 statin	CAL PDZ FP-2	S100A4 inh HTS
N=c1sccn1CC(=O)Nc1cccc(Oc2ccccc2)c1	-	.	-	-	38.1	-
O=c1[nH]c(CCl)nc2cc(-c3ccc(F)cc3)sc12	-	-	-	.	-	-
CS(=O)(=O)Nc1ccc(C(=O)Nc2ccccc2C(=O)N2CCCC2)cc1	-	-	-	90.1	-	.
CCC(=O)N(C)C[C@H]1Oc2ncc(C#CC(C)(C)O)cc2C(=O)N([C@@H](C)CO)C[C@@H]1C	.	.	.	-	.	-
Cc1nn(-c2cc(N3CCOCC3)ccc2[N+](=O)[O-])c(=O)c2ccccc12	-	-	-	-	-	-
Cc1cc(NC(=O)CSc2nnc(NC(=O)C3CC(=O)N(c4ccccc4C)C3)s2)no1 (stereo not given)	-	-	-	-	-	-
COc1ccc(NC(=O)CCCNC(=O)Cn2cnc3sc(C)c(C)c3c2=O)cc1OC	-	-	-	-	-	-
O=C1c2ccccc2C(=O)c2c1cccc2N1CCCC1	-	-	-	.	-	-
O=C(C1=C(O)C(=O)N(CCN2CCOCC2)C1c1ccccc1)c1cccs1 (stereo not given)	-	-	-	-	31	.
CC1CCN(C(=O)N[C@@H](Cc2ccccc2)C(=O)O)CC1	-	.	-	-	-	.
COC(=O)CC1C(=O)NCCN1C(=O)c1ccc([N+](=O)[O-])cc1 (stereo not given)	-	-	-	-	69.6	-
CC(C)(CSc1ncccn1)NS(=O)(=O)c1ccccc1	-	-	-	119.6	-	-
O=C(C[C@H]1CC[C@@H]2[C@H](COC[C@@H](O)CN2S(=O)(=O)c2cccc(Cl)c2)O1)Nc1ccc(-c2ccccc2)cc1	.	.	.	-	.	-
O=c1c2[nH]c3cccc(Cl)c3c2ncn1CC1CCCO1 (stereo not given)	-	-	-	.	-	-
c1ccc(CCNc2c3c(nc4ncnn24)CCC3)cc1	-	-	-	-	-	.
COc1nc(C)ccc1-c1noc(-c2cccs2)n1	-	-	-	.	.	-
COc1ccc(/C=C/C(=O)Nc2ccc(OC)nc2)cc1	-	-	-	84.4	-	-
CC(/C=C1\SC(=O)N(CC(=O)Nc2ccc(O)cc2)C1=O)=C\c1ccccc1	-	-	-	.	-	-
CS(=O)(=O)Nc1ccccc1C(=O)Nc1ccccc1C(=O)N1CCCC1	-	-	-	-	-	-
O=S(=O)(c1cccs1)N1CCCc2ccccc21	-	-	-	.	-	.
O=C1OC(Nc2ccc(Cl)cn2)c2ccccc21 (stereo not given)	-	-	-	-	-	.
N#C[C@H]1[C@@H](c2ccccc2-c2ccccc2)[C@@H](CO)N1C(=O)Cc1ccccc1	.	.	.	.	.	-
Cc1ccc(C(=O)O/N=C(\N)c2ccccn2)c(C)c1	50.5	-	-	-	-	-
Cc1noc(C)c1S(=O)(=O)N(C)C[C@@H]1OCCCC[C@H](C)Oc2ccc(NC(=O)C3CCCCC3)cc2C(=O)N([C@H](C)CO)C[C@H]1C	.	.	.	-	.	111
CCS(=O)(=O)c1ccc(-c2csc(-c3ccc(Cl)cc3)n2)c(Cl)c1Cl	-	-	-	103	-	.
SMILES	CDK5 p35 inh	CAL PDZ FP-1	dFosB activator	C2C12 statin	CAL PDZ FP-2	S100A4 inh HTS
CC(=O)c1cccc(NC(=O)c2cc(=O)c3ccccc3o2)c1	-	-	-	-	50.0	-
NC(=O)Nc1ccc(C(=O)OCC(=O)NCc2ccc3c(c2)OCO3)cc1	-	-	?	-	-	-
O=c1c2[nH]c3cccc(Cl)c3c2ncn1CCN1CCCCC1	-	-	-	103	-	.
C(#Cc1ccccc1)CN1CCOCC1	-	-	-	.	-	-
Cn1c(CCN2CCCCC2)nc2cc(NC(=O)Nc3ccccc3)ccc21	-	-	-	116	-	.
Cc1nc(N)sc1-c1nnc(SCC(=O)Nc2ccccc2C(F)(F)F)n1C	-	-	-	141.6	-	.
Cc1cc(C(=O)COC(=O)c2ccc(Cl)c(S(N)(=O)=O)c2)c(C)n1C1CC1	-	-	-	-	40.6	-
O=C(CNC(=O)c1cccc(F)c1)N/N=C/c1cccnc1	-	-	-	-	-	-
O=C(Nc1ccccc1)N1CCCCN2[C@H](C1)[C@@H](c1ccc(Br)cc1)[C@@H]2CO	.	.	.	-	.	-
CC(C)C(=O)N1CCN(c2ccccc2NC(=O)c2cccc3ccccc23)CC1	-	-	-	-	46.7	-
O=C(O)CSC1CC(=O)N(c2ccc(Cl)c(Cl)c2)C1=O (stereo not given)	-	-	-	138	-	.
CCc1ccccc1NC(=O)c1nnn(CC(=O)Nc2ccccc2C)c1N	-	-	-	-	-	.
O=C(COc1ccc(Cl)cc1)Nc1nnc(S(=O)(=O)N2CCCCCC2)s1	-	-	-	76.8	.	-
CCn1c(SCc2ccc(F)cc2)nnc1C1CCN(S(=O)(=O)c2ccc(OC)cc2)CC1	-	-	-	-	49	.
CCOC(=O)c1ccc(Nc2nc(=O)c3cccnc3s2)cc1	-	.	-	-	-	.
CC[C@@H]1CCCCc2ccccc2[C@H](C(=O)C[C@@H](O)CC(C)=O)OC1=O	-	-	-	-	-	-
COCCNC(=O)CCSc1nc(-c2ccc(OC)cc2)cc(C(F)(F)F)n1	-	-	-	86.6	.	.
O=C(CN1C(=O)S/C(=C\c2cccc(Cl)c2)C1=O)NC1C=CS(=O)(=O)C1 (stereo not given)	.	-	-	-	-	-
Cc1ccc(-c2n[nH]c(=S)c3ccccc23)cc1S(=O)(=O)NCC1CCCO1 (stereo not given)	-	-	-	-	38.5	-
Cc1cc(=O)n2[nH]c(=O)c(N=Nc3ccccc3)c2[nH]1	-	-	-	-	-	.
COC(=O)CCC(=O)NNC(=O)c1ccc(Br)cc1	-	-	-	100.9	-	.
COc1ccc2nc(NC(=O)Nc3ccccc3OC)sc2c1	-	-	-	.	-	-
O=C(NNC(=O)c1cc(-c2ccc(Cl)c(Cl)c2)nc2ccccc12)Nc1ccccc1	-	-	-	.	-	.
